This note sets out measurements from ChEMBL document CHEMBL1127689, “Novel 4-(aryloxy)tetrahydropyridine analogs of MPTP as monoamine oxidase A and B substrates” (J Med Chem, 1994).

The Km is the concentration of substrate that gives half-maximal velocity.

Substrate in data set [1]: CCCCc1ccc(OC2=CCN(C)CC2)cc1
Put plainly: (§1) Oxidation by human mono-amine oxidase MAO-A. An outline of the steps: (§2)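 MAO-A preparation was diluted 1:4 in 20 mM phosphate, pH 7.4, with 20% w/v glycerol and used at 0.17 μM. Four substrate concentrations were used, from 500–62.5 μM solutions in 100 mM sodium phosphate, pH 7.4, after 1 min at 37 °C. Initial rates were taken from the 324 nm amino enone absorbance, read every 3 s for 2 min, in duplicate. Km and TN came from double-reciprocal plots.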

Substrate in data set [2]: CN1CC=C(Cc2cc3ccccc3c3ccccc23)CC1
The description is as §1. An outline of the steps:
as §2

Substrate in data set [3]: CN1CC=C(Oc2cc3ccccc3c3ccccc23)CC1
The description is as §1. The gist of the method: as §2

Substrate in data set [4]: CN1CC=C(Oc2ccc(-c3ccccc3)cc2)CC1
The description is as §1. The gist of the method:
as §2

Substrate in data set [5]: CN1CC=C(Oc2ccc(C(C)(C)C)cc2)CC1
The data set is described as §1. An outline of the steps:
as §2

Substrate in data set [6]: CN1CC=C(Oc2ccc(Cl)cc2Cl)CC1
The description is as §1. The gist of the method:
as §2

Substrate in data set [7]: CN1CC=C(Oc2ccc3ccccc3c2)CC1
Described as §1. An outline of the steps:
as §2

Substrate in data set [8]: CN1CC=C(Oc2cccc3ccccc23)CC1
Described as §1. An outline of the steps: as §2

Substrate in data set [9]: CN1CC=C(Oc2ccccc2)CC1
The data set is described as §1. An outline of the steps: as §2

Substrate in data set [10]: CCCCc1ccc(OC2=CCN(C)CC2)cc1
Put plainly: (§3) Oxidation by bovine mono-amine oxidase B MAO-B. More on the design: species or system Bos taurus. An outline of the steps: (§4)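 Bovine liver mitochondrial MAO-B, partially purified, at 0.087 μM. Four substrate concentrations were used, from 500–62.5 μM solutions in 100 mM sodium phosphate, pH 7.4. Each was equilibrated 1 min at 37 °C before enzyme was added. Amino enone formation was read at 324 nm every 3 s for 2 min, in duplicate. Km and TN came from Lineweaver-Burk double-reciprocal plots of initial rates.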

Substrate in data set [11]: CN1CC=C(Cc2ccc3ccccc3c2)CC1
The description is as §3. More on the design: species or system Bos taurus. An outline of the steps: as §4

Substrate in data set [12]: CN1CC=C(Oc2ccc(-c3ccccc3)cc2)CC1
The data set is described as §3. The arrangement: species or system Bos taurus. An outline of the steps: as §4

Substrate in data set [13]: CN1CC=C(Oc2ccc(C(C)(C)C)cc2)CC1
Described as §3. More on the design: species or system Bos taurus. The gist of the method:
as §4

Substrate in data set [14]: CN1CC=C(Oc2ccc(Cl)cc2Cl)CC1
The description is as §3. More on the design: species or system Bos taurus. The gist of the method: as §4

Substrate in data set [15]: CN1CC=C(Oc2ccc3ccccc3c2)CC1
The data set is described as §3. More on the design: species or system Bos taurus. The gist of the method: as §4

Substrate in data set [16]: CN1CC=C(Oc2cccc3ccccc23)CC1
Described as §3. The arrangement: species or system Bos taurus. The gist of the method: as §4

Substrate in data set [17]: CN1CC=C(Oc2ccccc2)CC1
The description is as §3. The arrangement: species or system Bos taurus. An outline of the steps:
as §4

B1: Amine oxidase [flavin-containing] A (Homo sapiens) (protein)
chain: MENQEKASIAGHMFDVVVIGGGISGLSAAKLLTEYGVSVLVLEARDRVGGRTYTIRNEHVDYVDVGGAYVGPTQNRILRLSKELGIETYKVNVSERLVQYVKGKTYPFRGAFPPVWNPIAYLDYNNLWRTIDNMGKEIPTDAPWEAQHADKWDKMTMKELIDKICWTKTARRFAYLFVNINVTSEPHEVSALWFLWYVKQCGGTTRIFSVTNGGQERKFVGGSGQVSERIMDLLGDQVKLNHPVTHVDQSSDNIIIETLNHEHYECKYVINAIPPTLTAKIHFRPELPAERNQLIQRLPMGAVIKCMMYYKEAFWKKKDYCGCMIIEDEDAPISITLDDTKPDGSLPAIMGFILARKADRLAKLHKEIRKKKICELYAKVLGSQEALHPVHYEEKNWCEEQYSGGCYTAYFPPGIMTQYGRVIRQPVGRIFFAGTETATKWSGYMEGAVEAGERAAREVLNGLGKVTEKDIWVQEPESKDVPAVEITHTFWERNLPSVSGLLKIIGFSTSVTALGFVLYKYKLLPRS
Turning to B1, the Michaelis-Menten constant (Km) in [1] came to 51 µM; in data set [2], 480 µM; in [3], 278 µM; in [4], 101 µM; in [5], 130 µM; in data set [6], 29 µM. For the same protein, the Km in data set [7] came out at 77 µM; in [8] it was 144 µM; in data set [9], 55 µM.

B2: Amine oxidase [flavin-containing] B (Bos taurus) (protein)
chain: MSSKCDVVVVGGGISGMAAAKLLHDSGLNVIVLEARDRVGGRTYTLRNQKVKYVDLGGSYVGPTQNHILRLSKELGLETYKVNEVERLIHHTKGKSYPFRGSFPSVWNPITYLDHNNLWRTMDDMGREIPSDAPWKAPLAEQWDLMTMKELLDKICWTESSKQLAILFVNLCVTAEIHEVSALWFLWYVKQCGGTTRIFSTSNGGQERKFVGGSGQVSERIMDLLGDRVKLERPVIHIDQTGENVLVETLNHELYEAKYVISAVPPVLGMKIHFNPPLPMMRNQLITRVPLGSVIKSIVYYKEPFWRNMDYCGSMIIEGEEAPVAYALDDTKPDGSYPAIIGFILAHKARKLARLTKEERLKKLCDLYAKVLGSQEALHPVHYEEKNWCEEQYSGGCYTSYFPPGIMTQYGRVLRQPVGRIYFAGTETATHWSGYMEGAVEAGERAAREILHAMGKIPEDEIWLPEPESVDVPAKPITTTFLQRHLPSVPGLLKLIGLTTIFSATALGFLAHKRGLLVRI
B2: the Michaelis constant (Km) was 84 µM in data set [10]; 892 µM in data set [11]; 284 µM in data set [12]; 56 µM in data set [13]; 167 µM in [14]; 274 µM in [15]. Further, the Km in data set [16] turned out to be 143 µM; in data set [17], 58 µM.
